Series [1] relates to MCF7. Kind of series: Antiproliferative activity against human MCF7 cells assessed as cell survival at 10 uM after 48 hrs by SRB assay. To be noted: MCF7, 48 h, read-out: Survival. It is filed as functional. The method in brief: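 Human breast cancer MCF-7 cells were exposed once to a single compound concentration for 48 h. Vehicle controls received DMSO, added as 0.1%. Survival was read by sulforhodamine B staining and expressed as percent of cells remaining relative to the DMSO control, set at 100%, with SD.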

The test system of series [2] is A549. The experiment in a line: Antiproliferative activity against human A549 cells assessed as cell viability after 48 hrs by SRB assay. In kind it is functional, cell-based. To be noted: A549, 48 h. In general terms: Sulforhodamine B stains cellular protein and so reports cell mass.
Series [3] relates to MCF7. The experiment in a line: Antiproliferative activity against human MCF7 cells assessed as cell viability after 48 hrs by SRB assay. It is filed as functional, cell-based. To be noted: MCF7, 48 h.
Series [4] in a line: Cytotoxicity against human F180 cells assessed as cell viability after 48 hrs by SRB assay. In kind it is cell-based. To be noted: F180, 48 h.
The subject of series [5] is HeLa. The experiment in a line: Antiproliferative activity against human HeLa cells assessed as cell viability after 48 hrs by SRB assay. In kind it is functional, cell-based.
Series [6] can be described thus: Antiproliferative activity against human HCT116 cells assessed as cell viability after 48 hrs by SRB assay. The following applies: HCT-116, 48 h. It is filed as functional, cell-based.
A short description of series [7]: Ratio of compound IC50 to doxorubicin IC50 for human F180 cells. In kind it is ADME, cell-based. The following applies: read-out: Ratio IC50.

pIC50: −log10 of the molar value.

Turning to `COC(=O)c1cc(NC2=NC(=O)/C(=C/c3ccccc3O)S2)ccc1O`, in series [1], the viability at 10 µM is 16.5%. For the same molecule, the pIC50 in series [2] was < 5.00; in series [3], 6.30; in series [4], < 5.00; in series [5], 5.86; in series [6], 5.46.
On to `COC(=O)c1cc(NC2=NC(=O)/C(=C/c3cccc(Br)c3)S2)ccc1O`, for which, in series [1], the viability at 10 µM came to 68%.
Still for that read-out and setting: as for `COC(=O)c1cc(NC2=NC(=O)/C(=C/c3cccc([N+](=O)[O-])c3)S2)ccc1O`, the figure is 82.2%; as for `COC(=O)c1cc(NC2=NC(=O)/C(=C/c3cc(OC)c(OC)c(OC)c3)S2)ccc1O`, 73.3%.
Same read-out and setting: as for `COC(=O)c1cc(NC2=NC(=O)/C(=C/c3ccccc3Cl)S2)ccc1O`, the figure is 85%.
For the molecule `COC(=O)c1cc(NC2=NC(=O)/C(=C/c3ccc(C)cc3)S2)ccc1O`, the viability at 10 µM in series [1] came out at 17.8%. Moreover, the pIC50 is 5.66 in series [2]; 6.39 in series [3]; 5.98 in series [4]; 7.07 in series [5]; 6.35 in series [6].
For the molecule `COC(=O)c1cc(NC2=NC(=O)/C(=C/c3ccc(OC)c(OC)c3)S2)ccc1O`, the viability at 10 µM in series [1] amounted to 26.6%.
The same measure, in the same setting: as for `COC(=O)c1cc(NC2=NC(=O)/C(=C/c3ccc(Cl)cc3)S2)ccc1O`, the figure is 28%; as for `COC(=O)c1cc(NC2=NC(=O)CS2)ccc1O`, 97%.
Take `COC(=O)c1cc(NC2=NC(=O)/C(=C/c3ccccc3OC)S2)ccc1O`: in series [1], the viability at 10 µM worked out at 70%.
For `COC(=O)c1cc(NC2=NC(=O)/C(=C/c3ccccc3)S2)ccc1O`, the viability at 10 µM in series [1] was determined as 67.8%.
Consider `COC(=O)c1cc(NC2=NC(=O)/C(=C/c3ccc(N(C)C)cc3)S2)ccc1O`, for which the viability at 10 µM in series [1] turned out to be 16.2%. Also, the pIC50 is 5.62 in series [2]; 6.20 in series [3]; 6.03 in series [4]; 6.74 in series [5]; 6.51 in series [6].
`COC(=O)c1cc(NC2=NC(=O)/C(=C/c3ccc(F)cc3)S2)ccc1O`: the viability at 10 µM in series [1] is 86%.
For the molecule `COC(=O)c1cc(NC2=NC(=O)/C(=C/c3ccc(O)cc3)S2)ccc1O`, the viability at 10 µM in series [1] was found to be 93.5%.
Regarding `COC(=O)c1cc(NC2=NC(=O)/C(=C/c3ccc([N+](=O)[O-])cc3)S2)ccc1O`, in series [1], the viability at 10 µM was 73.9%.
Take `COc1cccc2c1C(=O)c1c(O)c3c(c(O)c1C2=O)C[C@@](O)(C(=O)CO)C[C@@H]3O[C@H]1C[C@H](N)[C@H](O)[C@H](C)O1` [DOXORUBICIN]: the viability at 10 µM in series [1] is 4%. Further, the pIC50 in series [2] is 6.35; in series [4] it was 6.46; in series [5] it was 7.00; in series [6], 6.42.
In the case of `COC(=O)c1cc(NC2=NC(=O)/C(=C/c3ccc(Br)cc3)S2)ccc1O`, the viability at 10 µM in series [1] was 19%. Also, the pIC50 in series [2] is 5.08; in series [3], 7.15; in series [4], 5.00; in series [5] it was 5.46; in series [6] it was 5.25. Also, the selectivity ratio in series [7] came out at 28.
Turning to `COC(=O)c1cc(NC2=NC(=O)/C(=C/c3cccc(Cl)c3)S2)ccc1O`, in series [1], the viability at 10 µM came to 65.9%.
As for `COC(=O)c1cc(NC2=NC(=O)/C(=C/c3ccc(OC)cc3)S2)ccc1O`, the viability at 10 µM in series [1] was 26%.
With `COC(=O)c1cc(NC2=NC(=O)/C(=C/c3ccc4c(c3)OCO4)S2)ccc1O`, the viability at 10 µM in series [1] was found to be 28%.

A word on the pIC50: it is the negative decadic logarithm of the IC50, by convention in mol/L.

Source of the values: ChEMBL document CHEMBL3784919, “Design and synthesis of novel 5-aminosalicylate (5-ASA)-4-thiazolinone hybrid derivatives with promising antiproliferative activity” (Bioorg Med Chem Lett, 2016).
